# Measurements reported in ChEMBL document CHEMBL4312015, “Design, synthesis and 3D-QSAR analysis of novel thiopyranopyrimidine derivatives as potential antitumor agents inhibiting A549 and Hela cancer cells” (Eur J Med Chem, 2020).
# Tests used:
# A549 [1] = experiment: Antiproliferative activity against human A549 cells assessed as inhibition of cell growth after 72 hrs by MTT assay; type: functional, cell-based; settings: A549, 72 h
# Outline: (§1)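 Cell lines from the Chinese Academy of Sciences cell collection, grown in 96-well plates with a range of compound concentrations for 72 h. Viability read by MTT, with AZD9291 as positive control. IC50 values are averages of three determinations per the methods section; table footnotes state an average of two separate determinations.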
# HeLa = experiment: Antiproliferative activity against human HeLa cells assessed as inhibition of cell growth after 72 hrs by MTT assay; type: functional, cell-based; outline: as §1
# [2] = Inhibition of PI3K (unknown origin); parameters: species or system Homo sapiens
# [3] = biological target: Epidermal growth factor receptor (Homo sapiens, UniProt P00533); experiment: Inhibition of wildtype EGFR (unknown origin) using biotin as substrate in presence of ATP by mobility shift assay based ELISA
# [4] = biological target: Epidermal growth factor receptor (Homo sapiens, UniProt P00533, L858R/T790M); experiment: Inhibition of EGFR T790M/L858R double mutant (unknown origin) using biotin as substrate in presence of ATP by mobility shift assay based ELISA
# Homo sapiens = species: Homo sapiens; experiment: Selectivity ratio of IC50 for wildtype EGFR (unknown origin) to IC50 for EGFR T790M/L858R double mutant (unknown origin) by mobility shift assay based ELISA
# NCI-H1975 [5] = experiment: Antiproliferative activity human NCI-H1975 cells harboring EGFR T790M/L858R double mutant assessed as inhibition of cell growth at 10 uM after 72 hrs by MTT assay relative to control; type: functional; settings: NCI-H1975, 72 h
# Outline: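 H1975 cells exposed to compound at a single 10 uM concentration. Growth inhibition rate read by MTT after 72 h in 96-well plates, with AZD9291 as positive control. Values are an average of two separate determinations.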
# NCI-H1975 [6] = experiment: Antiproliferative activity against human NCI-H1975 cells harboring EGFR T790M/L858R double mutant assessed as inhibition of cell growth after 72 hrs by MTT assay; type: functional, cell-based; settings: NCI-H1975, 72 h; outline: as §1
# A549 [7] = experiment: Induction of apoptosis in human A549 cells assessed as viable cells at 0.716 uM after 24 hrs by AnnexinV-FITC/propidium iodide staining based FACSCalibur flow cytometry analysis (reference value: 94.42 %); type: functional; settings: A549, 24 h, read-out: Activity
# A549 [8] = experiment: Induction of apoptosis in human A549 cells assessed as early apoptotic cells at 0.716 uM after 24 hrs by AnnexinV-FITC/propidium iodide staining based FACSCalibur flow cytometry analysis (reference value: 3.51 %); type: functional
# A549 [9] = experiment: Induction of apoptosis in human A549 cells assessed as late apoptotic cells at 0.716 uM after 24 hrs by AnnexinV-FITC/propidium iodide staining based FACSCalibur flow cytometry analysis (reference value: 1.74 %); type: functional
# A549 [10] = experiment: Induction of apoptosis in human A549 cells assessed as necrotic cells at 0.716 uM after 24 hrs by AnnexinV-FITC/propidium iodide staining based FACSCalibur flow cytometry analysis (reference value: 0.33 %); type: functional
# A549 [11] = experiment: Cell cycle arrest in human A549 cells assessed as accumulation at G0/G1 phase at 0.716 uM after 24 hrs by propidium iodide staining based FACSCalibur flow cytometry analysis (reference value: 74.31 %); type: functional
# Outline: (§2)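 A549 cells seeded in 6-well plates for 24 h, then treated for 24 h; vehicle was 0.1% DMSO. Cells were harvested as single-cell suspensions, fixed in 70% ice-cold ethanol for 12 h, and stained with propidium iodide. DNA content was measured by flow cytometry. AZD9291 at 0.462 uM was included as reference.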
# A549 [12] = experiment: Cell cycle arrest in human A549 cells assessed as accumulation at S phase at 0.716 uM after 24 hrs by propidium iodide staining based FACSCalibur flow cytometry analysis (reference value: 22.24 %); type: functional; outline: as §2
# A549 [13] = experiment: Cell cycle arrest in human A549 cells assessed as accumulation at G2/M phase at 0.716 uM after 24 hrs by propidium iodide staining based FACSCalibur flow cytometry analysis (reference value: 3.45 %); type: functional; outline: as §2
# Epidermal growth factor receptor (Homo sapiens, UniProt P00533, L858R/T790M), sequence (P00533 25-1210 T790M/L858R limits assumed): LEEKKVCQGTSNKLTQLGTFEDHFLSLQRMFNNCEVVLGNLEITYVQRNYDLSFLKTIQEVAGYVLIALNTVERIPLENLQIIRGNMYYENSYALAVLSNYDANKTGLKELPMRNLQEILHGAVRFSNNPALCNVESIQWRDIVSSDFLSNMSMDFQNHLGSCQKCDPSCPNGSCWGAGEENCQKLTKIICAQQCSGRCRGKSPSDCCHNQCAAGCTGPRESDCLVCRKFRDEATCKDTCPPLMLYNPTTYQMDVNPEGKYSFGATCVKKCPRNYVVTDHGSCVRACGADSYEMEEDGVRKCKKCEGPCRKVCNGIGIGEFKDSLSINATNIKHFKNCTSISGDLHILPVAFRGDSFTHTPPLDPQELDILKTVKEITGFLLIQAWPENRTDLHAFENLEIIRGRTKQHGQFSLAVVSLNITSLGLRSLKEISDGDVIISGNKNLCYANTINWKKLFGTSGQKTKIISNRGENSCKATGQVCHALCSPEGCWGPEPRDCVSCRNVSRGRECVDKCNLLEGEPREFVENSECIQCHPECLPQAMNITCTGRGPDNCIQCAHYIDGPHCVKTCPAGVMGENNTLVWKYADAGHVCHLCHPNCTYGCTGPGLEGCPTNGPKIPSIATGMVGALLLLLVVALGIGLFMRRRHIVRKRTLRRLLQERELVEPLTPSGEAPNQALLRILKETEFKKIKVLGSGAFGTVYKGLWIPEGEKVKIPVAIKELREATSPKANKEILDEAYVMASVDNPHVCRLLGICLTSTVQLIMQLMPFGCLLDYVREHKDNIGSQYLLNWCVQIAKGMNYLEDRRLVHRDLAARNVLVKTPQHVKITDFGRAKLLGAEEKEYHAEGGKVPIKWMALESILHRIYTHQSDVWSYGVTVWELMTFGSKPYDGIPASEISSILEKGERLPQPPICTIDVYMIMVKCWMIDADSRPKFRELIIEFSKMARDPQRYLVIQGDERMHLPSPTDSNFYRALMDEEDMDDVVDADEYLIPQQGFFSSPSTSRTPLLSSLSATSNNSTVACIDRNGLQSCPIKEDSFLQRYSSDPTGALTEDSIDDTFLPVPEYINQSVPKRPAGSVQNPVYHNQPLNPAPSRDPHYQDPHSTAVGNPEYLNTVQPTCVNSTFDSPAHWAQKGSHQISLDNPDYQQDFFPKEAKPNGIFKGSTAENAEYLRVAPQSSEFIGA
# Epidermal growth factor receptor (Homo sapiens, UniProt P00533), sequence (P00533 whole entry): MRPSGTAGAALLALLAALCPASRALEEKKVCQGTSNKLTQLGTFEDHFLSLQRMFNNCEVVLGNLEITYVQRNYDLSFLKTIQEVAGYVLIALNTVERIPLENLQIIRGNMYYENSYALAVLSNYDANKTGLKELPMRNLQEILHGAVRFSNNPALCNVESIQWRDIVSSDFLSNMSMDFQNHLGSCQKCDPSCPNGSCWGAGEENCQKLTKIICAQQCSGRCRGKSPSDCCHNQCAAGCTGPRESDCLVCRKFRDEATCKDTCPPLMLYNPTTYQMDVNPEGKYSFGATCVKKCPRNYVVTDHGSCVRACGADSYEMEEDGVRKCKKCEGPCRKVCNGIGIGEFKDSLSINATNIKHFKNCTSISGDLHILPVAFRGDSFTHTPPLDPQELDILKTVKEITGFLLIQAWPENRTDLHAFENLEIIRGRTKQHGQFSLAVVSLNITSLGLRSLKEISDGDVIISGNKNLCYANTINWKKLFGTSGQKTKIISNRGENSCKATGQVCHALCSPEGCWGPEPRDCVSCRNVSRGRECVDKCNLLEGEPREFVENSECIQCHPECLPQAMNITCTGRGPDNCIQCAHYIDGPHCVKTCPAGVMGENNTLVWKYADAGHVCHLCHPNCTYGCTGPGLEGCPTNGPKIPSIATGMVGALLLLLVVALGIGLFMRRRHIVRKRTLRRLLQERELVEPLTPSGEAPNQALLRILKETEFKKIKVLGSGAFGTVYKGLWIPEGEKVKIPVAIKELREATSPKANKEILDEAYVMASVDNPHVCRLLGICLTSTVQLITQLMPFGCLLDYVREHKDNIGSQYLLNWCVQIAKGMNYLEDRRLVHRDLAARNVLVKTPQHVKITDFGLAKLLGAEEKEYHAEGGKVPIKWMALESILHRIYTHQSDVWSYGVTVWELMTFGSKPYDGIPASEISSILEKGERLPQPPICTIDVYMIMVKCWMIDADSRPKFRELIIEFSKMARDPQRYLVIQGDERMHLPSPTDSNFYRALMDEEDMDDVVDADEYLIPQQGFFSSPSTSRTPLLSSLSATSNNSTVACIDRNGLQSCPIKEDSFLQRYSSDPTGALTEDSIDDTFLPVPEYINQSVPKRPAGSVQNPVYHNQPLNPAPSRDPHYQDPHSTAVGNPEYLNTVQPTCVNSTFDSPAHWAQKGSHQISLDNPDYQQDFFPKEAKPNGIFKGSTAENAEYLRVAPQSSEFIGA
IC50 (A549 [1]),IC50 (HeLa; read-out: IC50),IC50 (HeLa; read-out: pIC50 (converted)),IC50 [3],IC50 [4],Ratio IC50 (Homo sapiens),SMILES,other results
3990 nM,2470 nM,2470 nM,,,,C/C=C\C(=O)Nc1cc(Nc2nc3c(c(-c4cn(C)c5ccc(F)cc45)n2)CS(=O)(=O)CC3)c(OC)cc1N(C)CCN(C)C,
,,,,,,CS(=O)(=O)N1CCN(Cc2cc3nc(-c4cccc5[nH]ncc45)nc(N4CCOCC4)c3s2)CC1 [PICTILISIB],IC50 [2]: 3 nM
4260 nM,6010 nM,6010 nM,,,,C/C=C\C(=O)Nc1cc(Nc2nc3c(c(-c4cn(C)c5ccccc45)n2)CS(=O)(=O)CC3)c(OC)cc1N(C)CCN(C)C,
881 nM,205 nM,205 nM,104 nM,990 nM,1.1,C=C(Cl)C(=O)Nc1cc(Nc2nc3c(c(-c4cn(C)c5ccccc45)n2)CS(=O)(=O)CC3)c(OC)cc1N(C)CCN(C)C,inhibition at 10 µM (NCI-H1975 [5]): 99%; IC50 (NCI-H1975 [6]): 4230 nM
8680 nM,115 nM,115 nM,,,,C=CC(=O)Nc1cc(Nc2nc3c(c(-c4cn(C)c5ccccc45)n2)CS(=O)(=O)CC3)c(OC)cc1N(C)CCN(C)C,
716 nM,1000 nM,1000 nM,570 nM,31 nM,18.4,C=C(Cl)C(=O)Nc1cc(Nc2nc3c(c(-c4cn(C)c5ccccc45)n2)CSCC3)c(OC)cc1N(C)CCN(C)C,inhibition at 10 µM (NCI-H1975 [5]): 99.6%; IC50 (NCI-H1975 [6]): 4210 nM; viability at 0.716 µM (A549 [7]): 85.9%; Activity (A549 [8]): 7.56%; Activity (A549 [9]): 5.99%; Activity (A549 [10]): 0.6%; Activity (A549 [11]): 60.51%; Activity (A549 [12]): 27.14%; Activity (A549 [13]): 12.35%
1350 nM,5220 nM,5220 nM,,,,CC/C=C\C(=O)Nc1cc(Nc2nc3c(c(-c4cn(C)c5ccccc45)n2)CS(=O)(=O)CC3)c(OC)cc1N(C)CCN(C)C,
902 nM,284 nM,284 nM,,,,COc1cc(N(C)CCN(C)C)c(NC(=O)C=C(C)C)cc1Nc1nc2c(c(-c3cn(C)c4ccc(F)cc34)n1)CSCC2,
38 nM,2960 nM,2960 nM,,,,COc1cc(N(C)CCN(C)C)c(NC(=O)/C=C\C(C)C)cc1Nc1nc2c(c(-c3cn(C)c4ccccc34)n1)CS(=O)(=O)CC2,
6860 nM,1650 nM,1650 nM,,,,C/C=C\C(=O)Nc1cc(Nc2nc3c(c(-c4cn(C)c5ccccc45)n2)CSCC3)c(OC)cc1N(C)CCN(C)C,
4640 nM,175 nM,175 nM,,,,C=CC(=O)Nc1cc(Nc2nc3c(c(-c4cn(C)c5ccc(F)cc45)n2)CS(=O)(=O)CC3)c(OC)cc1N(C)CCN(C)C,
788 nM,711 nM,711 nM,> 2000 nM,1620 nM,> 1.2,COc1cc(N(C)CCN(C)C)c(NC(=O)/C=C\C(C)C)cc1Nc1nc2c(c(-c3cn(C)c4ccccc34)n1)CSCC2,
2140 nM,5920 nM,5920 nM,201 nM,> 2000 nM,,COc1cc(N(C)CCN(C)C)c(NC(=O)C=C(C)C)cc1Nc1nc2c(c(-c3cn(C)c4ccc(F)cc34)n1)CS(=O)(=O)CC2,
236 nM,799 nM,800 nM,> 2000 nM,1250 nM,> 1.6,CC/C=C\C(=O)Nc1cc(Nc2nc3c(c(-c4cn(C)c5ccccc45)n2)CSCC3)c(OC)cc1N(C)CCN(C)C,
1150 nM,1330 nM,1330 nM,> 2000 nM,1690 nM,> 1.2,COc1cc(N(C)CCN(C)C)c(NC(=O)/C=C\C(C)C)cc1Nc1nc2c(c(-c3cn(C)c4ccc(F)cc34)n1)CSCC2,inhibition at 10 µM (NCI-H1975 [5]): 99.7%
